Rpn11 block – Rpn11 (human) deubiquitinase inhibition | O00487 | human 26S proteasome, Ub4-pepOG fluorescence polarization; 20S core pre-blocked with epoxomicin | inhibition, % at 20 µM | 360,000 tested, 0.59% active | AID 588493;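 active = inhibition at 20 µM, scaled to each plate's controls, above about 33%, limit read from the data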
SENP1 FRET inh – inhibitors of human SENP1 SUMO protease catalytic domain. Q9P0U3. AID 624204. 360,000 tested, 0.21% active. recombinant SENP1 catalytic domain, CyPet-SUMO1-YPet FRET cleavage. inhibition, % at 10 µM;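 active = inhibition at least 30% at 10 µM, raw YFP signal under a set limit, fluorescence ratio 0.5 to 1.5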;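 note: 0% = enzyme with DMSO and 100% = no enzyme wells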
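material = recombinant human SENP1 catalytic domain, His6-tagged | quantity = 20 pM enzyme | reagent = 25 nM SUMO1 FRET substrate | compound dosing = 10 µM single point, 0.5% DMSO | timing = 50 min enzyme reaction, room temperature, light-protected | detection = FRET, CFP and YFP emission | control set = no-enzyme low, enzyme-DMSO high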
HNF4A DNA FP – change in binding of human HNF4 alpha to DNA. HNF4a-FITC DNA binding, fluorescence polarization, 1 h. activity change, % at 10 µM. 360,000 tested, 0.3% active. AID 1224865; in the data active = activity change above about 30%, passing the limit was not always enough
CSN inh – CSN deneddylation inhibition; Q92905; 360,000 tested, 0.38% active; Purified CSN, SCF-Nedd8-OG deneddylation, fluorescence polarization; inhibition, % at 12.5 µM;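 active = pattern-corrected inhibition above about 35%, with an unprinted fluorescence ratio check between 0.5 and 1.5, limit read from the data, passing the limit was not always enough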;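 note: 0% = enzyme with substrate and 100% = substrate without enzyme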
Target sequence (Q92905 whole entry, looked up, one chain of several): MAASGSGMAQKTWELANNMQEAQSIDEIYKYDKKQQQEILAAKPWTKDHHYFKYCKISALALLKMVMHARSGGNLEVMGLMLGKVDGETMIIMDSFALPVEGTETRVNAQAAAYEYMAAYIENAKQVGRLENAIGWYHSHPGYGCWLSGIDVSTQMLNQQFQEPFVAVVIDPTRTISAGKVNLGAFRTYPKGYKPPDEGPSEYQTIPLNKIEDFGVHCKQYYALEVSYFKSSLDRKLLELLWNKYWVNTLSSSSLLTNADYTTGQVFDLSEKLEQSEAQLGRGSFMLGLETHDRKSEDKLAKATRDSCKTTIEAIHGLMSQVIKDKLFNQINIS
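Material: purified human Csn5 enzyme expressed in HEK293T cells / Medium: Tris buffer pH 7.5, NaCl, DTT, Tween-20, trehalose, ovalbumin / Compound dosing: 12.5 µM single point / Schedule: 90 min incubation of compound, enzyme and substrate at room temperature / Signal: fluorescence polarization of the substrate / Control set: no-enzyme wells high, enzyme-with-substrate wells low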
TPT1 inh – blocks Candida albicans tRNA 2'-phosphotransferase. recombinant caTPT1, FP RNA substrate dephosphorylation. inhibition, % at 5 µM. 300,000 tested, 0.81% active. AID 1962;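 active = inhibition above the mean of all tested compounds plus 3 SD, set per screening campaign, cut at about 24% in these data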;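 note: plate controls were DMSO alone for no effect and ferristatin control at 100 nM for full effect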
SENP1 conf – SENP1 (human) inhibition, single concentration confirmation; recombinant SENP1, CyPet-SUMO1-YPet FRET cleavage; inhibition, % at 10 µM; 520 tested, 34% active; shares compounds with SENP1 FRET inh; in the data active = inhibition mostly above about 35%, no sharp cut-off; inactive = mostly below about 32%;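 note: 0% = enzyme with DMSO and 100% = no enzyme control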
SENP1 kinetic – confirmation of human SENP1 SUMO protease inhibitors, kinetic; inhibition, % at 10 µM; recombinant SENP1, CyPet-SUMO1-YPet FRET kinetic cleavage; AID 651690; shares compounds with SENP1 FRET inh; 520 tested, 26% active; in the data active = inhibition mostly above about 32%, no sharp cut-off; inactive = mostly below about 29%;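 note: 0% = DMSO with enzyme and 100% = no enzyme substrate only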
Numbers without * were called inactive; x = no result shown. Compounds with a hit are over-represented: about 1.6% of the library has one in this group of screens.

SMILES | Rpn11 block | SENP1 FRET inh | HNF4A DNA FP | CSN inh | TPT1 inh | SENP1 conf | SENP1 kinetic
Nc1c(-c2ccccc2)c(CSc2nc3ccccc3[nH]2)nn1-c1ccc(Cl)cc1 | -4 | 2 | 0 | -2 | -1 | x | x
O=C(NC(=S)Nc1ccc(-c2nc3ncccc3o2)cc1)c1ccccc1F | 2 | -10 | 1 | -2 | 1 | x | x
COc1ccc(-c2csc(NC(=O)CSc3nc(C)cs3)n2)cc1 | 6 | 5 | -2 | -2 | 1 | x | x
CC(=O)Nc1cccc(/C(C)=N/NC(=O)c2ccc(O)cc2)c1 | 0 | 2 | 3 | -2 | 0 | x | x
COc1ccc(-c2ccc3c(c2)S(=O)(=O)c2cccc(C(=O)NCCOc4ccccc4)c2C3=O)cc1OC | 40 | 59* | 12 | 19 | x | 68* | 49*
COc1ccc(C(=O)C(C)[n+]2ccc(C)c3ccccc32)cc1[N+](=O)[O-] (centres undefined) | 28 | 78* | 2 | 20 | 21 | 6 | 8
CNc1ccc(/C=C(\C#N)c2ccccn2)cc1[N+](=O)[O-] | x | 46* | 23 | 23 | -6 | 31 | 23
CC1(C)CC(=O)C=C(c2ccc(-c3ccc4[nH]ccc4c3)cc2)C1=O | 2 | 29* | 0 | 3 | x | 25 | 12
CCCC(=O)Nc1ccc2c(c1)c1ccccc1n2CC | -2 | -1 | 0 | -15 | -2 | x | x
O=C(NCCCN1CCOCC1)c1ccc2c(c1)N(Cc1c(F)cccc1Cl)C(=O)CS2 | 2 | 0 | -3 | -1 | 0 | x | x
CC(=O)Nc1cc(-c2ccc(N3CCN(C)CC3)cc2)cn2c(-c3ccc(F)c(Cl)c3)cnc12 | 27 | 42* | 5 | 1 | x | 20 | 22
CC(C)(C)[C@H]1C=C(C(N)=O)O[C@@H](OCCCCO)C1 | 2 | -2 | 2 | -2 | -5 | x | x
CCNc1nc(NCC)n2c(SC(C(=O)Nc3cc(Cl)cc(Cl)c3)c3ccccc3)nnc2n1 (centres undefined) | -4 | 2 | -1 | -3 | 1 | x | x
Cc1ccc2nc(N(CCCN(C)C)C(=O)c3ccc(S(=O)(=O)N4CCc5ccccc5C4)cc3)sc2c1 | -16 | 2 | -1 | 5 | 0 | x | x
CC(=NNc1ccc([N+](=O)[O-])cn1)c1ccc(N)cc1 | -1 | 41* | 0 | 5 | x | 22 | 13
O=C(CSc1n[nH]c(=O)n1C1CC1)Nc1ccc(F)c(Cl)c1 | -8 | 44* | 2 | 1 | x | 11 | 8
O=C(Nc1nc(-c2ccccn2)cs1)c1cc2ccccc2o1 | 33 | -16 | 2 | 6 | -1 | x | x
COc1cc(/C=C2\SC(=Nc3ccccc3)N(CCc3c[nH]c4ccccc34)C2=O)ccc1OC(C)C(=O)O (centres undefined) | 11 | 1 | -3 | 4 | 2 | x | x
N#C/C(C(=O)N1CCOCC1)=C1/SC(Cc2ccccc2)C(=O)N1c1ccccc1 (centres undefined) | -1 | 37* | -1 | 0 | 21 | -5 | 4
N#CC1=C(N2CCCCC2)c2cc3c(n2C1=O)CCCC3 | -7 | 51* | 1 | -6 | -6 | 23 | 11
CCC(=Nc1ccc(N)cc1)C1=C(O)C(C(=O)OC)C(C)(C)CC1=O (centres undefined) | 5 | 54* | 0 | 3 | -6 | 1 | -3
CCCn1c(=O)n(C)c(=O)c2c(SCC(=O)Nc3cc(C)on3)nc(C(C)(C)C)nc21 | -2 | -1 | 4 | 2 | x | x | x
O=[N+]([O-])c1ccc2[nH]c(O)c(N=Nc3ccc(F)cc3)c2c1 | -2 | 56* | -2 | 0 | 0 | 10 | 5
COc1ccc(/C=N/N2C(=O)CSC2=S)cc1 | 10 | 0 | 4 | 0 | 7 | x | x
CCOc1ccc(N(CC(=O)NCc2ccc(F)cc2)C(=O)c2ccco2)cc1 | 5 | 1 | 1 | 4 | -1 | x | x
C/C(=N\NC(=O)c1ccc(O)cc1)c1ccc2c(c1)Nc1ccccc1S2 | 14 | 70* | 13 | 8 | 10 | 86* | 56*
N=c1oc2ccc([N+](=O)[O-])cc2cc1C(=O)NCc1ccccc1 | x | 57* | -2 | 4 | 2 | 60* | 34
O=c1[nH]c2cc3ccccc3cc2nc1-c1nnnn1Cc1ccccc1 | x | 41* | -2 | -1 | x | 80* | 50*
O=C(Cc1n[nH]c(=O)[nH]c1=O)N/N=C/c1c(O)ccc2ccccc12 | 2 | 39* | -1 | 1 | -2 | -18 | 21
Cc1ccc(-c2nc(N/N=C/c3cccc([N+](=O)[O-])c3)c3ccccc3n2)cc1 | 9 | 31* | 5 | 3 | 0 | 12 | 13
